Screening results (PubChem BioAssay)
Hits are enriched below; roughly 2% of the tested compounds scored in any of these assays.
HCV core dimer = inhibitors of HCV core protein dimerization, primary screen, biochemical, TR-FRET, high-throughput | TR-FRET GST/Flag-core106 dimerization, 1536-well | inhibition, % at 5 µM | 0.33% of 300,000 active;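 active = inhibition above the mean of all tested compounds plus 3 SD, set per screening campaign, cut at about 45% in these data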
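Material: Tagged HCV core106 pair (GST and Flag) | Amount: GST-core106 13.5 nM, Flag-core106 17 nM | Medium: KF-containing HEPES buffer, pH 7.45, DTT, CHAPS, BSA | Reagent: Eu donor and XL665 acceptor anti-tag antibodies | Schedule: 4 h at 22.5 °C | Technique: Time-resolved FRET, ex 340 nm, em 617 and 671 nm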
eIF4H inh = human eIF4H binding inhibitors, primary screen, translation initiation inhibitor project, biochemical, uHTS, fluorescence polarization | inhibition, % at 35 µM | Eukaryotic translation initiation factor 4H (Homo sapiens), Q15056 | 0.94% of 290,000 active | eIF4H fluorescence polarization binding assay;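 note: calls also rest on retests at 20 µM and on dose response follow-up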
HCV NS3 hel inh = inhibitors of HCV NS3 helicase, primary screen, biochemical, Cy5 molecular beacon fluorescence; NS3 helicase DNA unwinding; inhibition, % at 10.9 µM; 0.56% of 290,000 active;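 active = inhibition above the mean of all tested compounds plus 3 SD, set per campaign, cut at about 35% in these data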;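 note: 0% = DMSO wells and 100% = thioflavine S control wells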
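Test system: hepatitis C virus NS3 helicase domain fragment enzyme. Also added: annealed dual-labelled DNA beacon duplex, ATP-started. Timing: 60 min unwinding reaction at 25 °C after ATP addition. Technique: Cy5 fluorescence. Measure: % inhibition of unwinding.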
MLLE-PAM2 inh = inhibitors of PABP1 MLLE–PAM2 peptide binding, primary screen, biochemical, fluorescence polarization, FITC-PAM2, GST-MLLE; inhibition, % at 20 µM; 0.36% of 360,000 active; Polyadenylate-binding protein 1 (Homo sapiens), P11940; in the data active = inhibition above about 35%, passing the limit was not always enough;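 note: plate controls were DMSO wells with GST-MLLE for no effect and wells lacking GST-MLLE protein for full effect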
PABP polyA inh = PABP poly(A) RNA binding inhibitors, primary screen, biochemical, fluorescence polarization, uHTS. inhibition, % at 35 µM. 1% of 290,000 active. AID 2014, 2009;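 note: calls also rest on retests at 20 µM and on dose response follow-up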
DNA FID counter = compounds displacing fluorescent DNA intercalator, primary screen, artefact control for HCV NS3 helicase inhibitor project, biochemical, FID fluorescence. DNA fluorescent intercalator displacement. inhibition, % at 7.9 µM. 0.17% of 290,000 active; in the data active = inhibition above about 37%;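 note: 0% = vehicle and 100% = reference compound; higher means more ethidium bromide displaced from hairpin DNA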
* marks the source's active call; other numbers are inactive results; ? = inconclusive; · = no result shown; + = active, no number. Unless noted, the rule behind the calls is not given here.

SMILES | HCV core dimer | eIF4H inh | HCV NS3 hel inh | MLLE-PAM2 inh | PABP polyA inh | DNA FID counter
COc1ccc(C(C)=O)cc1CSc1nc2cc(Cl)ccc2o1 | 1 | 65* | 2 | -12 | 35* | -1
COCCCN(C(=O)CCOc1ccc(C)cc1)c1c(N)n(Cc2ccccc2)c(=O)[nH]c1=O | 3 | · | · | -17 | · | ·
O=C(/C=C/c1ccco1)OCc1nnc(-c2ccc(Cl)cc2)o1 | 12 | 57* | 28 | -5 | + | -30
Cc1noc(C)c1COC(=O)CCCc1c[nH]c2ccccc12 | 71* | 12 | 16 | -30 | 16 | -23
S=C(NCCCc1cnc[nH]1)NCCCN(Cc1ccc(Cl)cc1)c1ccc(Br)cn1 | · | · | · | -31 | · | ·
Cc1ccc(S(=O)(=O)c2cc3c(=O)n4ccccc4nc3n(Cc3ccco3)c2=N)cc1C | 70* | 67* | 19 | · | 60* | 0
CC(C)CN(C(=O)CCCOc1ccc(Cl)cc1Cl)c1c(N)n(Cc2ccccc2)c(=O)[nH]c1=O | 4 | · | · | -18 | · | ·
CN(C)c1ccc(/C=N/NC(=O)c2ccccc2O)o1 | -2 | 12 | -1 | 12 | -6 | -15
O=C(OCC(=O)N1CCOCC1)c1cncc(Br)c1 | · | · | · | -1 | · | ·
Cc1ccccc1Cn1cccc1/C=C1/C(=N)N2C=CSC2=NC1=O | 28 | 66* | 3 | -45 | 100* | -8
O=C(Nc1cccc(OC(F)(F)F)c1)c1cccc2c(-c3cccnc3)coc12 | · | · | · | 9 | · | ·
CCN(CC)Cc1c(O)c(Cl)cc2c(C)c(C)c(=O)oc12 | -16 | -4 | -1 | 1 | 2 | -3
O=C(CCCN1C(=O)c2ccccc2C1=O)Nc1nnc(C2CC2)s1 | 8 | + | -6 | -28 | 59* | -6
CCC(Oc1ccccc1)C(=O)O/N=C(\N)c1ccc(OC)c(OC)c1 (centres undefined) | 2 | + | -9 | -3 | 122* | -28
COc1ccc(NC(=S)N/N=C/c2ccc(F)cc2)cc1OC | 0 | -6 | 5 | 45* | -7 | -17
O=C(CN1C(=O)S/C(=C\c2ccccc2)C1=O)NNC(=O)c1ccccc1O | 1 | 7.4* | 11 | 5 | 97* | -6
COC(=O)C1(CCSC)NC(c2ccccc2F)C2C(=O)N(c3ccc4c(c3)OCCO4)C(=O)C21 (centres undefined) | 6 | -8 | -1 | 4 | -3 | -36
C#CC(C)OCC1CNC(=S)O1 (centres undefined) | · | · | · | -49 | · | ·
CC(=O)NNC(=O)CN1C(=O)/C(=C/c2ccccc2)SC1=S | -2 | 3 | -7 | 50* | 4 | -3
COc1ccc(CNC(=O)CN(c2ccc(C(C)C)cc2)S(=O)(=O)c2c(C)noc2C)cc1 | -3 | -5 | -8 | -1 | 5 | -16
COc1cc(OC)nc(C(NC(=O)C2CCN(Cc3c[nH]c4ccccc34)CC2)c2ccc(Cl)cc2)n1 (centres undefined) | · | · | · | 9 | · | ·
O=C(NC(=S)Nc1ccc(S(=O)(=O)N2CCCCC2)cc1)c1cccs1 | 6 | 2 | 2 | 44* | -1 | -8
Cc1cccc(C)c1NC(=O)COC(=O)c1cc[n+]([O-])cc1 | -3 | · | · | 2 | · | ·
Cc1cccc(NC(=O)CCc2nc3sc4c(c3c(=O)[nH]2)CCCC4)c1 | -3 | · | · | 2 | · | ·
Cc1cccc(N2CCN(C(=O)COc3cc(=O)n(C)c4ccccc34)CC2)c1C | 5 | -7 | -5 | 7 | -3 | -24
SMILES | HCV core dimer | eIF4H inh | HCV NS3 hel inh | MLLE-PAM2 inh | PABP polyA inh | DNA FID counter
Cc1ccc(OCC(=O)N/N=C/C=C/c2ccco2)cc1 | 67* | · | 13 | -4 | · | -13
COc1ccc(NC(=O)c2ccco2)cc1N | -4 | 92* | 0 | -2 | 74* | 1
O=c1c2ccccc2ncn1CCCSc1ccc(Cl)cc1 | 1 | -3 | 7 | -11 | -7 | -12
O=C(Oc1ccc[nH]c1=O)c1cc([N+](=O)[O-])cc([N+](=O)[O-])c1 | 4 | 50 | 2 | -5 | 30* | 4
COCCCN(Cc1cc(OC)c(OC)c(OC)c1)C(=S)Nc1cccc(Cl)c1 | · | · | · | -44 | · | ·
CC[n+]1c(/C=C/Nc2ccccc2)sc2ccccc21 | -4 | -1 | 5 | -105 | 50* | -5
O=c1cnn([C@@H]2O[C@H](CO)[C@@H](O)[C@H]2O)c(=O)[nH]1 | -3 | -6 | -9 | 0 | -22 | 0
Nc1ccc2cccc(O)c2c1 | · | · | · | -7 | · | ·
Cc1nc(N)sc1-c1csc(N(C)c2ccc(O)cc2)n1 | -7 | 92* | 14 | -9 | 70* | 3
O=S(=O)(c1ccc(NC(=S)Nc2ccc3c(c2)OCO3)cc1)N1CCOCC1 | 5 | 94* | -4 | 22 | 2.8* | 3
CCOc1cc(Br)ccc1S(=O)(=O)N1CCC(C(N)=O)CC1 | -13 | + | -2 | 10 | 104* | -7
CCC(=O)N=c1ccn(C2=Nc3ccccc3NC2=C(C#N)C#N)cc1 | -4 | 73* | 6 | 11 | 64* | -3
CCc1nc2ccc(C(=O)Nc3cc(-c4ccccc4)ccc3OC)cn2c1N(C)C(=O)c1cccc(OC)c1 | · | · | · | 2 | · | ·
O=C(COc1ccc2c3c(c(=O)oc2c1)CCC3)Nc1ccc(CCO)cc1 | 1 | 27 | 7 | 9 | 8 | -39
O=C(NC(=S)Nc1ccccc1Cl)c1cncc(C#Cc2ccccc2)c1 | 12 | -3 | -11 | 35 | 4 | 1
N#CC(C(O)c1ccccc1)N1CCOCC1 (centres undefined) | · | · | · | 8 | · | ·
Cc1ccc(S(=O)(=O)N2C[C@@H](C)[C@]3(C2)[C@H](O)[C@H](OC(=O)NCc2ccccc2F)C[C@H]2C(=O)N(c4ccccc4)C(=O)[C@H]23)cc1 | · | · | · | 1 | · | ·
N=C(N)c1ccc(/C=C/c2ccc(C(=N)N)cc2O)cc1 | -16 | 37 | -16 | 16 | 47 | 53*
CC(C)(C)c1ccc(C(=O)NC(=S)Nc2ccc(N3CCOCC3)cc2)cc1 | 4 | 5 | -7 | 34 | 52* | 1
CC(C)CN(C(=O)COC(=O)CNC(=O)c1ccccc1F)C1CCS(=O)(=O)C1 (centres undefined) | 0 | 0 | -3 | 2 | 90* | 1
CCOCC(=O)Nc1nc2ccc(OCC)cc2s1 | -1 | -2 | -11 | 22 | 4 | -5
CCOc1ccc(/C=N/NC(=O)c2ccc(F)cc2)cc1CN1CC2CC(C1)c1cccc(=O)n1C2 (centres undefined) | · | · | · | -8 | · | ·
COc1ccc(S(=O)(=O)c2c(N)n(Cc3ccco3)c3nc4ccccc4nc23)cc1 | 72* | ? | 35 | 23 | ? | -12
